Measurements reported in ChEMBL document CHEMBL1143814, “Clinical and pharmacokinetic data support once-daily low-dose boosted saquinavir (1,200 milligrams saquinavir with 100 milligrams ritonavir) in treatment-naive or limited protease inhibitor-experienced human immunodeficiency virus-infected patients” (Antimicrob Agents Chemother, 2007).

Legend:
Format in all cases: ADME, organism-based
[1] = AUC (0 to 24 hrs) in PBMC cellular compartment of HIV infected virological failure patient; set-up: time < 24 hr; settings: human
Procedure, shortened: (§1)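 PBMC drug levels, same once-daily saquinavir/ritonavir 1,200/100 mg regimen at steady state, same sampling times. PBMC were isolated from EDTA blood diluted 1:1 in PBS (pH 7.4) by Ficoll density centrifugation and washed twice in PBS. Pellet volume was taken as equal to its weight. Pellets were frozen at −70°C and assayed by HPLC-UV at 215 nm. Analysis was noncompartmental, with the terminal phase from the 12–24 h points.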

[2] = Elimination half life in PBMC cellular compartment of HIV infected virological failure patient after 24 hrs; settings: human; procedure, shortened: as §1
Homo sapiens [3] = organism: Homo sapiens; experiment: Ratio of Cmax in PBMC cellular compartment to plasma in HIV infected virological failure patient
Procedure, shortened: (§2)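 Steady-state study (≥1 month on once-daily saquinavir 1,200 mg + ritonavir 100 mg with two NRTIs). 24-h profile: blood drawn predose and at 2, 4, 6, 8, 12 and 24 h after supervised intake. Plasma was separated, and PBMC were isolated on a Ficoll gradient, weighed, and volume was taken as weight. Saquinavir was measured by HPLC-UV at 215 nm (LLOQ 40 ng/ml). Noncompartmental analysis was used, with terminal slope from the 12–24 h points. Ratio = intracellular/plasma.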

[4] = Ratio of Cmin in PBMC cellular compartment to plasma in HIV infected virological failure patient; settings: human, read-out: Cmin_ratio
Procedure, shortened: (§3)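 Trough (Cmin) saquinavir was sampled at steady state on once-daily 1,200/100 mg saquinavir/ritonavir, either as the 24-h point of the full profile or as a single sample 24 ± 0.5 h postdose. Plasma and Ficoll-isolated PBMC (volume from weight) were assayed by HPLC-UV at 215 nm (LLOQ 40 ng/ml). Ratio = intracellular/plasma concentration.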

[5] = Ratio of AUC (0 to 24 hrs) in PBMC cellular compartment to plasma in HIV infected virological failure patient; settings: human, read-out: AUC_ratio; procedure, shortened: as §2
Homo sapiens [6] = organism: Homo sapiens; experiment: Ratio of elimination half life in PBMC cellular compartment to plasma in HIV infected virological failure patient; procedure, shortened: as §2
[7] = Cmax in HIV infected patient plasma after 24 hrs; settings: human
Procedure, shortened: (§4)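 Plasma PK at steady state (≥1 month) in HIV patients on once-daily saquinavir 1,200 mg plus ritonavir 100 mg and two NRTIs. EDTA blood was drawn predose and at 2, 4, 6, 8, 12 and 24 h after supervised intake, or as a single 24 ± 0.5 h trough. Plasma was stored at −70°C and assayed by HPLC-UV at 215 nm (LLOQ 40 ng/ml). Parameters were noncompartmental, with the terminal slope from the 12–24 h points.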

[8] = Cmin in HIV infected patient plasma after 24 hrs; settings: human, read-out: Cmin; procedure, shortened: as §4
[9] = AUC (0 to 24 hrs) in HIV infected patient plasma after 24 hrs; set-up: time < 24 hr; settings: human; procedure, shortened: as §4
[10] = Elimination half life in HIV infected patient plasma after 24 hrs; settings: human; procedure, shortened: as §4
[11] = Cmax in PBMC cellular compartment of HIV infected virological failure patient after 24 hrs; settings: human; procedure, shortened: as §1
[12] = Cmin in PBMC cellular compartment of HIV infected virological failure patient after 24 hrs; settings: human, read-out: Cmin; procedure, shortened: as §1
[13] = AUC (0 to 24 hrs) in PBMC cellular compartment of HIV infected patient after 24 hrs; set-up: time < 24 hr; settings: human; procedure, shortened: as §1
[14] = Elimination half life in PBMC cellular compartment of HIV infected patient after 24 hrs; settings: human; procedure, shortened: as §1
Homo sapiens [15] = organism: Homo sapiens; experiment: Ratio of Cmax in PBMC cellular compartment to plasma in HIV infected patient; procedure, shortened: as §2
[16] = Ratio of Cmin in PBMC cellular compartment to plasma in HIV infected patient; settings: human, read-out: Cmin_ratio; procedure, shortened: as §3
[17] = Ratio of AUC (0 to 24 hrs) in PBMC cellular compartment to plasma in HIV infected patient; settings: human, read-out: AUC_ratio; procedure, shortened: as §2
Homo sapiens [18] = organism: Homo sapiens; experiment: Ratio of elimination half life in PBMC cellular compartment to plasma in HIV infected patient; procedure, shortened: as §2
[19] = Cmax in HIV infected virological failure patient plasma after 24 hrs; settings: human; procedure, shortened: as §4
[20] = Cmin in HIV infected virological failure patient plasma after 24 hrs; settings: human, read-out: Cmin; procedure, shortened: as §4
[21] = AUC (0 to 24 hrs) in HIV infected virological failure patient plasma; set-up: time < 24 hr; settings: human; procedure, shortened: as §2
[22] = Elimination half life in HIV infected virological failure patient plasma after 24 hrs; settings: human; procedure, shortened: as §4
[23] = in the assay text read “HIV infected patient” for “HIV infected virological failure patient”

CC(C)(C)NC(=O)[C@@H]1C[C@@H]2CCCC[C@@H]2CN1C[C@@H](O)[C@H](Cc1ccccc1)NC(=O)[C@H](CC(N)=O)NC(=O)c1ccc2ccccc2n1 [SAQUINAVIR]
AUC(0-t) at 24 h [1]: 132 µg·h/mL | half-life [2]: 655 min | Cmax_ratio (Homo sapiens [3]): 4.46 (null) | Kp [4]: 3.01 | Kp [5]: 3.53 | t1/2_ratio (Homo sapiens [6]): 1.5 | Cmax [7]: 3670 ng/mL | concentration at 24 h [8]: 431 ng/mL | AUC(0-t) at 24 h [9]: 34300 ng·h/mL | half-life [10]: 495 min | Cmax [11]: 15200 ng/mL | Cmax [11, 23]: 10100 ng/mL | concentration at 24 h [12, 23]: 996 ng/mL | concentration at 24 h [12]: 1220 ng/mL | AUC(0-t) at 24 h [13]: 99500 ng·h/mL | half-life [14]: 750 min | Cmax_ratio (Homo sapiens [15]): 2.75 (null) | Kp [16]: 2.39 | Kp [17]: 2.75 | t1/2_ratio (Homo sapiens [18]): 1.5 | Cmax [19]: 3320 ng/mL | concentration at 24 h [20]: 384 ng/mL | AUC(0-t) at 24 h [21]: 35300 ng·h/mL | half-life [22]: 511 min
